Laboratory results taken from ChEMBL document CHEMBL1147356, “Structure and stereochemistry of pectinolides A-C, novel antimicrobial and cytotoxic 5,6-dihydro-alpha-pyrones from Hyptis pectinata” (1993).
In brackets after ≈: the same amount, converted by molar mass. Activity calls are given as the source filed them. The calls are words filed in the database; no cut-off is given here.

Columns and labels:
Bacillus subtilis [1] = assay: Antibacterial activity against Bacillus subtilis ATCC 6633 at < 100 ug/ml after 24 hrs at 37 degC by agar hole-plate diffusion assay; type: functional, organism-based
Staphylococcus aureus [2] = assay: Antibacterial activity against Staphylococcus aureus ATCC 6538 at < 100 ug/ml after 24 hrs at 37 degC by agar hole-plate diffusion assay; type: functional, organism-based
[3] = Cytotoxicity against human BC1 cells after 72 hrs by sulforhodamine B assay; type: functional; conditions: BC1, 72 h, read-out: ED50 (the source's name)
Outline: (§1)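 Log-phase cells treated with five sample concentrations (20.0–0.032 μg/ml) in DMSO for 72 h at 37°, 5% CO₂, 100% humidity. Sulforhodamine B staining quantified cells per well; results given as ED50.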

HT-1080 = assay: Cytotoxicity against human HT1080 cells after 48 hrs by sulforhodamine B assay; type: functional; conditions: HT-1080, 48 h, read-out: ED50 (the source's name)
Outline: (§2)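 Log-phase cells exposed to five concentrations (20.0–0.032 μg/ml) of sample in DMSO for 48 h at 37°, 5% CO₂, 100% humidity. Cell quantity per well determined by sulforhodamine B staining; ED50 reported.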

[4] = Cytotoxicity against human LUC1 cells after 48 hrs by sulforhodamine B assay; type: functional; conditions: LUC1, 48 h, read-out: ED50 (the source's name); outline: as §2
SK-MEL-2 = assay: Cytotoxicity against human SK-MEL-2 cells after 72 hrs by sulforhodamine B assay; type: functional; conditions: SK-MEL-2, 72 h, read-out: ED50 (the source's name); outline: as §1
KB = assay: Cytotoxicity against human KB cells after 72 hrs by sulforhodamine B assay; type: functional; conditions: read-out: ED50 (the source's name); outline: as §1
[5] = Cytotoxicity against vinblastine-resistant human KBV1 cells after 72 hrs by sulforhodamine B assay; type: functional; conditions: KB-V1, 72 h, read-out: ED50 (the source's name); outline: as §1
P388 = assay: Cytotoxicity against mouse P388 cells after 48 hrs by sulforhodamine B assay; type: functional; conditions: P388, 48 h, read-out: ED50 (the source's name); outline: as §2
A-431 = assay: Cytotoxicity against human A431 cells after 72 hrs by sulforhodamine B assay; type: functional; conditions: A-431, 72 h, read-out: ED50 (the source's name); outline: as §1
LNCaP = assay: Cytotoxicity against human LNCAP cells after 72 hrs by sulforhodamine B assay; type: functional; conditions: read-out: ED50 (the source's name); outline: as §1
ZR-75-1 = assay: Cytotoxicity against human ZR-75-1 cells after 72 hrs by sulforhodamine B assay; type: functional; conditions: ZR-75-1, 72 h, read-out: ED50 (the source's name); outline: as §1
Bacillus subtilis [6] = assay: Antibacterial activity against Bacillus subtilis ATCC 6633 at 1 mg/ml after 24 hrs at 37 degC by agar hole-plate diffusion assay; type: functional; conditions: ATCC 6633, 24 h, read-out: IZ
Outline: (§3)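 Agar hole-plate diffusion. Agar plates (15 ml) seeded with 1 ml overnight broth culture (10⁶ bacteria/ml); 11 mm holes filled with 100 μl of pure compound at 1 mg/ml. Streptomycin sulfate (1 mg/ml) as positive control. Duplicate per organism, 24 h at 37°. Inhibition zone diameters measured.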

Staphylococcus aureus [7] = assay: Antibacterial activity against Staphylococcus aureus ATCC 6538 at 1 mg/ml after 24 hrs at 37 degC by agar hole-plate diffusion assay; type: functional; conditions: ATCC 6538, 24 h, read-out: IZ; outline: as §3
Bacillus subtilis [8] = assay: Antibacterial activity against Bacillus subtilis ATCC 6633 after overnight incubation at 37 degC by twofold serial dilution technique; type: functional
Outline: (§4)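 Twofold broth dilution MIC. Sample at 1 mg/ml in MeOH-H2O (1:1), 0.5 ml added to 4.5 ml nutrient broth, then doubling dilutions from 100 to 0.2 μg/ml. Each tube inoculated to 10⁶ organisms/ml final. Duplicate per organism, with solvent and streptomycin control broths.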

Staphylococcus aureus [9] = assay: Antibacterial activity against Staphylococcus aureus ATCC 6538 after overnight incubation at 37 degC by twofold serial dilution technique; type: functional; outline: as §4
Escherichia coli [10] = assay: Antibacterial activity against Escherichia coli ATCC 8739 at < 100 ug/ml after 24 hrs at 37 degC by agar hole-plate diffusion assay; type: functional, organism-based
Pseudomonas aeruginosa [11] = assay: Antibacterial activity against Pseudomonas aeruginosa ATCC 9027 at < 100 ug/ml after 24 hrs at 37 degC by agar hole-plate diffusion assay; type: functional, organism-based
Candida albicans [12] = assay: Antifungal activity against Candida albicans ATCC 10231 at < 100 ug/ml after 24 hrs at 25 degC by agar hole-plate diffusion assay; type: functional, organism-based
Escherichia coli [13] = assay: Antibacterial activity against Escherichia coli ATCC 8739 by agar diffusion technique; type: functional
Pseudomonas aeruginosa [14] = assay: Antibacterial activity against Pseudomonas aeruginosa ATCC 9027 by agar diffusion technique; type: functional
Candida albicans [15] = assay: Antifungal activity against Candida albicans ATCC 10231 by agar diffusion technique; type: functional
[16] = Cytotoxicity against human Col2 cells after 72 hrs by sulforhodamine B assay; conditions: Col2, 72 h, read-out: ED50 (the source's name)

Compound | EC50 [3] [µg/mL] | EC50 (HT-1080) [µg/mL] | EC50 [4] [µg/mL] | EC50 (SK-MEL-2) [µg/mL] | EC50 (KB) [µg/mL] | EC50 [5] [µg/mL] | EC50 (P388) [µg/mL] | EC50 (A-431) [µg/mL] | EC50 (LNCaP) [µg/mL] | EC50 (ZR-75-1) [µg/mL] | zone of inhibition at 1000 µg/mL (Bacillus subtilis [6]) [mm] | zone of inhibition at 1000 µg/mL (Staphylococcus aureus [7]) [mm] | MIC (Bacillus subtilis [8]) [µg/mL] | MIC (Staphylococcus aureus [9]) [µg/mL] | Activity (Escherichia coli [10]) | Activity (Pseudomonas aeruginosa [11]) | Activity (Candida albicans [12]) | MIC (Escherichia coli [13]) [µg/mL] | MIC (Pseudomonas aeruginosa [14]) [µg/mL] | MIC (Candida albicans [15]) [µg/mL] | other results
CCCC[C@H](OC(C)=O)[C@@H](OC(C)=O)[C@H](OC(C)=O)[C@H]1CC=CC(=O)O1 [BORONOLIDE] | 2.8 (≈ 7.56 µM) | 4.5 (≈ 12.1 µM) | 3.9 (≈ 10.5 µM) | 3.3 (≈ 8.91 µM) | 4 (≈ 10.8 µM) | 8.6 (≈ 23.2 µM) | 1 (≈ 2.7 µM) | 6.5 (≈ 17.5 µM) | 3.2 (≈ 8.64 µM) | 8.7 (≈ 23.5 µM) | – | – | – | – | – | – | – | – | – | – | Activity (Bacillus subtilis [1]): inactive; Activity (Staphylococcus aureus [2]): inactive
CN[C@@H]1[C@H](O[C@H]2[C@H](O[C@H]3[C@H](O)[C@@H](O)[C@H](N=C(N)N)[C@@H](O)[C@@H]3N=C(N)N)O[C@@H](C)[C@]2(O)C=O)O[C@@H](CO)[C@H](O)[C@H]1O.CN[C@@H]1[C@H](O[C@H]2[C@H](O[C@H]3[C@H](O)[C@@H](O)[C@H](N=C(N)N)[C@@H](O)[C@@H]3N=C(N)N)O[C@@H](C)[C@]2(O)C=O)O[C@@H](CO)[C@H](O)[C@H]1O.O=S(=O)(O)O.O=S(=O)(O)O.O=S(=O)(O)O [STREPTOMYCIN SULFATE] | – | – | – | – | – | – | – | – | – | – | 13 | 9 | 3.12 | 6.25 | – | – | – | – | – | – | –
CC(=O)O[C@H](/C=C\[C@H]1CC=CC(=O)O1)C[C@@H](OC(C)=O)[C@H](C)OC(C)=O [HYPTOLIDE] | 2.4 (≈ 6.51 µM) | 9.6 (≈ 26.1 µM) | 4.9 (≈ 13.3 µM) | 12.2 (≈ 33.1 µM) | 3.6 (≈ 9.77 µM) | 4.5 (≈ 12.2 µM) | 1.6 (≈ 4.34 µM) | 3.7 (≈ 10 µM) | 7.5 (≈ 20.4 µM) | 6.4 (≈ 17.4 µM) | 5 | – | 100 (≈ 271 µM) | > 100 | inactive | inactive | inactive | > 500 | > 500 | > 500 | Activity (Bacillus subtilis [1]): inactive; Activity (Staphylococcus aureus [2]): inactive
CCCC[C@H](OC(C)=O)[C@@H](OC(C)=O)[C@H](OC(C)=O)[C@@H]1OC(=O)C=C[C@@H]1OC(C)=O | 7 (≈ 16.3 µM) | 8.4 (≈ 19.6 µM) | 7.6 (≈ 17.7 µM) | 4.5 (≈ 10.5 µM) | 4.4 (≈ 10.3 µM) | 6.3 (≈ 14.7 µM) | 0.4 (≈ 0.934 µM) | 2.6 (≈ 6.07 µM) | 1.9 (≈ 4.43 µM) | 7.8 (≈ 18.2 µM) | 5 | 4 | 50 (≈ 117 µM) | 100 (≈ 233 µM) | inactive | inactive | inactive | 300 (≈ 700 µM) | 200 (≈ 467 µM) | 500 (≈ 1170 µM) | –
CCCC[C@H](O)/C=C\[C@@H]1OC(=O)C=C[C@@H]1OC(C)=O [PECTINOLIDE B] | 2.5 (≈ 9.32 µM) | 2.3 (≈ 8.57 µM) | 3.8 (≈ 14.2 µM) | 2.2 (≈ 8.2 µM) | 1.4 (≈ 5.22 µM) | 2 (≈ 7.45 µM) | 0.1 (≈ 0.373 µM) | 0.6 (≈ 2.24 µM) | 0.9 (≈ 3.35 µM) | 1.6 (≈ 5.96 µM) | 6 | 4 | 25 (≈ 93.2 µM) | 100 (≈ 373 µM) | inactive | inactive | inactive | 300 (≈ 1120 µM) | 300 (≈ 1120 µM) | 300 (≈ 1120 µM) | EC50 [16]: 1.1 µg/mL (≈ 4.1 µM)
CCCC[C@@H](/C=C\[C@@H]1OC(=O)C=C[C@@H]1OC(C)=O)OC(C)=O [PECTINOLIDE A] | 1 (≈ 3.22 µM) | 1.7 (≈ 5.48 µM) | 0.9 (≈ 2.9 µM) | 0.7 (≈ 2.26 µM) | 1.8 (≈ 5.8 µM) | 1.8 (≈ 5.8 µM) | 0.9 (≈ 2.9 µM) | 1.4 (≈ 4.51 µM) | 0.7 (≈ 2.26 µM) | 3.6 (≈ 11.6 µM) | 10 | 8 | 6.25 (≈ 20.1 µM) | 12.5 (≈ 40.3 µM) | inactive | inactive | inactive | 200 (≈ 644 µM) | 200 (≈ 644 µM) | 250 (≈ 806 µM) | EC50 [16]: 1 µg/mL (≈ 3.22 µM)
CCCC[C@H](OC(=O)CCl)[C@@H](OC(C)=O)[C@H](OC(C)=O)[C@@H]1OC(=O)C=C[C@@H]1OC(C)=O | – | – | – | – | – | – | – | – | – | – | 7 | 5 | 50 (≈ 108 µM) | 75 (≈ 162 µM) | inactive | inactive | inactive | 300 (≈ 648 µM) | 300 (≈ 648 µM) | 200 (≈ 432 µM) | –
CCCC[C@H](OC(C)=O)[C@@H](O)[C@H](O)[C@@H]1OC(=O)C=C[C@@H]1OC(C)=O | 9.9 (≈ 28.7 µM) | 6.7 (≈ 19.5 µM) | 8.8 (≈ 25.6 µM) | 6 (≈ 17.4 µM) | 5.9 (≈ 17.1 µM) | > 20 | 0.5 (≈ 1.45 µM) | 4.5 (≈ 13.1 µM) | 4.5 (≈ 13.1 µM) | 6.2 (≈ 18 µM) | 7 | 4 | 50 (≈ 145 µM) | 75 (≈ 218 µM) | inactive | inactive | inactive | 300 (≈ 871 µM) | 300 (≈ 871 µM) | 200 (≈ 581 µM) | EC50 [16]: 5.1 µg/mL (≈ 14.8 µM)
CC(=O)O[C@@H](C)[C@@H](/C=C/[C@@H]1O[C@@H]1[C@H]1CC=CC(=O)O1)OC(C)=O | 4.8 (≈ 14.8 µM) | 5.7 (≈ 17.6 µM) | 3.3 (≈ 10.2 µM) | 4.1 (≈ 12.6 µM) | 2.9 (≈ 8.94 µM) | 3.4 (≈ 10.5 µM) | 0.4 (≈ 1.23 µM) | 1.9 (≈ 5.86 µM) | 1.8 (≈ 5.55 µM) | 4.7 (≈ 14.5 µM) | – | – | – | – | – | – | – | – | – | – | Activity (Bacillus subtilis [1]): inactive; Activity (Staphylococcus aureus [2]): inactive
NYSTATIN | – | – | – | – | – | – | – | – | – | – | – | – | – | – | – | – | – | – | – | – | inhibition zone (IZ) (Candida albicans [12]): 7 mm
CCCC[C@@H](/C=C\[C@@H]1OC(=O)C[C@@H](OC)[C@@H]1O)OC(C)=O | > 20 | > 20 | > 20 | > 20 | > 20 | > 20 | > 5 | > 20 | > 20 | > 20 | – | – | > 100 | > 100 | inactive | inactive | inactive | > 500 | > 500 | > 500 | Activity (Bacillus subtilis [1]): inactive
CCCC[C@@H](/C=C\[C@@H]1OC(=O)C=C[C@@H]1O)OC(C)=O [PECTINOLIDE C] | 2 (≈ 7.45 µM) | 1.8 (≈ 6.71 µM) | 2.3 (≈ 8.57 µM) | 3.3 (≈ 12.3 µM) | 1.7 (≈ 6.34 µM) | 3.2 (≈ 11.9 µM) | 2.2 (≈ 8.2 µM) | 0.8 (≈ 2.98 µM) | 0.8 (≈ 2.98 µM) | 1.9 (≈ 7.08 µM) | 8 | 4 | 12.5 (≈ 46.6 µM) | 100 (≈ 373 µM) | inactive | inactive | inactive | > 500 | > 500 | > 500 | EC50 [16]: 1.6 µg/mL (≈ 5.96 µM)
